In PubChem BioAssay AID504338 (NMMLSC, 2011):
Calls of active or inactive are those of the source.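 The calls were made as follows: active = GFP response vs DMSO above 150% with enough events counted; inconclusive = fewer than 70 events counted for a yeast strain; inactive = the rest.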

assay: yeast TOR reporter LAP4-GFP retest – cell-based, third cherry pick, flow cytometry, confirmation (AID 504338);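 also: ratio to plate DMSO wells so 100% equals DMSO level rather than 0%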; conditions: S. cerevisiae LAP4-GFP strain, 3 h, at 10 µM, hits give high values
Summary of the method: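 material = yeast LAP4-GFP strain | medium = synthetic complete growth medium for yeast | doses = 10 µM, one concentration | schedule = compound exposure for 3 h at 30 °C | signal = flow cytometric GFP fluorescence | read-out basis = percent of mean DMSO-control median fluorescence | control set = rapamycin 400 ng/mL as positive control, DMSO wells as reference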

Row | Compound | GFP response vs DMSO
1 | Cc1ccc2c(c1N)C(=O)c1ccccc1C2=O | 104% (inactive)
2 | CN(C)C(=O)Oc1ccc(Cl)c2cccnc12 | 106% (inactive)
3 | C/C(O)=C(\C#N)C(=O)Nc1cc(Br)ccc1Br | 106% (inactive)
4 | CN1CCN(c2ncnc3ccc(Br)cc23)CC1 | 107% (inactive)
5 | CN(C)C(=O)Oc1ccnc2cc(Cl)ccc12 | 107% (inactive)
6 | CCN1CCN(c2ncnc3ccc(Br)cc23)CC1 | 108% (inactive)
